Hits are enriched below; roughly 3.8% of the tested compounds scored in any of these assays.
Kir21 block: inhibitors of mouse Kir2.1 inward-rectifier potassium channel. P35561. HEK293-Kir2.1, FluxOR thallium flux fluorescence; active compounds read low. B-score at 10 µM. hit rate 0.85% among 310,000;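 active = fluorescence ratio B-score at or below minus 3 SD of library scores, with starting-brightness B-score within 2 SD, cut at about -4.2 in these data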;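 note: channel flux triggered by added potassium and thallium sulfate stimulus; B-score of peak minus minimum fluorescence over baseline after thallium stimulus; more negative B-score means stronger Kir2.1 block with less thallium influx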
KCNQ1 pot: potentiators or activators of human KCNQ1 potassium channel. P51787. CHO-K1 KCNQ1, thallium flux FluxOR fluorescence; active compounds read high. B-score at 10 µM. hit rate 0.35% among 310,000;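 active = fluorescence ratio B-score, a plate-corrected score, at least three library SD, with initial intensity B-score within 5 SD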
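Assay system: CHO-K1 cells stably expressing KCNQ1; Medium: assay buffer with matched DMSO; Also added: K+/Tl+ depolarizing stimulus; Dosing: single dose; Timing: dye 90 min, compound 20 min, room temperature; Measured by: kinetic FluxOR thallium fluorescence, 10-s 1-Hz baseline, 110-s post-stimulus read; Read-out: peak-minus-minimum fluorescence over initial fluorescence, negative-control normalized, B-scored.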
KCNQ1 inh: human KCNQ1 channel inhibition; P51787; CHO-K1 KCNQ1, FluxOR thallium flux fluorescence; active compounds read high; B-score at 10 µM; hit rate 1.3% among 310,000; AID 2642;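 active = compounds whose thallium flux B-score, printed positive for inhibition, exceeds three library SD while starting fluorescence stays within three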;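 note: channel opened by potassium depolarization with thallium stimulus after 20 min compound exposure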
KCNK9 block: blocks the human KCNK9 two-pore domain potassium channel; Q9NPC2; HEK293 KCNK9, FluxOR thallium flux fluorescence; active compounds read low; B-score at 10 µM; hit rate 1.2% among 310,000; AID 488922;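 active = ratio B-score over 3 SD below the library mean, with starting fluorescence within 5 SD of its mean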;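 note: negative B-score means less thallium flux so channel inhibition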
hERG protect: hERG (human) protection from proarrhythmic block; Q12809; hit rate 0.51% among 310,000; activation (rescue from dofetilide block), less the hit threshold, % at 10 µM; CHO-hERG, FluxOR thallium flux, dofetilide IC70 present;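 active = activation above the mean of controls blocked by dofetilide plus 5 SD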;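 note: thallium influx through hERG after potassium depolarization seen as dye fluorescence rise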
KCNK3 block: human KCNK3 channel inhibition, primary screen. O14649. CHO-KCNK3 thallium flux, FluxOR fluorescence; active compounds read low. B-score at 10 µM. hit rate 0.84% among 340,000. AID 602410;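 active = B-score under library mean minus 4 SD, starting fluorescence ratio at most library mean plus 5 SD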;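 note: more negative B-score means stronger inhibition of thallium flux through KCNK3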
An asterisk follows results filed as active; i = inactive; / = not tested or not shown.

SMILES	Kir21 block	KCNQ1 pot	KCNQ1 inh	KCNK9 block	hERG protect	KCNK3 block
CCOc1cc(/C=C2\N=C(SCC)SC2=O)cc([N+](=O)[O-])c1OC(C)=O	0.86	i	8*	i	-22	i
Cc1ccc(NC2CCCN(C(=O)c3ccoc3C)C2)cc1C (centres undefined)	-0.93	i	i	i	-9	i
CN(C(=O)c1cc2n(n1)C(C(F)(F)F)CC(c1ccco1)N2)c1ccccc1 (centres undefined)	-0.21	i	i	-6.7*	-3	i
CCN1/C(=C\C=C(C(C)=O)C(C)=O)Sc2ccccc21	-7.3	i	8*	i	-22	i
CC(C)C[C@@H](CN(N=O)[C@@H](Cc1ccccc1)CN(C)N=O)N(CCc1ccccc1)N=O	0.64	i	i	i	-3	i
O=[N+]([O-])c1cccc(COc2ccccc2CN2CCOCC2)c1	/	/	/	/	/	i
O=C(Nc1cc(Cl)ccc1Oc1ccccc1)c1ccccc1F	0.05	i	6*	i	-5	i
CCOCc1cc(=O)[nH]c(SC)n1	-0.25	i	i	i	-6	i
CSc1nnc(-c2sccc2OCc2ccc(C)cc2)n1C	-4.3*	i	i	i	-7	i
CC(=O)NN1C(=O)/C(=C\c2ccc(O)cc2)SC1=S	-1.8	i	i	i	-5	i
Cc1ccc(C)c(N2CCN(C(=O)C3CCN(S(=O)(=O)c4cccc5nsnc45)CC3)CC2)c1	0.56	i	i	i	-6	i
CCOc1ccc(NC(=O)c2cn(-c3ccc(OCC)cc3)c(=O)c3cc(OC)c(OC)cc23)cc1	-1	i	i	i	-10	i
CCC(C)Sc1ccc(-c2nc3ccccn3c2NCc2ccccc2)cc1OC (centres undefined)	/	/	/	/	/	i
Cc1cc(C)n(CCc2nc(-c3ccc(F)cc3)cs2)n1	-0.03	i	i	i	-11	i
CCC(C(=O)NC1CC1)n1nc(C)c2c(C)n(-c3ccccc3)nc2c1=O (centres undefined)	2.6	i	i	i	-9	i
Cc1cccc(/N=C/c2sc3ccccc3c2O)n1	0.49	8*	i	i	6.7*	i
COc1cccc(C2C(C(=O)c3cccs3)=C(O)C(=O)N2CCN2CCOCC2)c1OC (centres undefined)	-1	i	i	i	-10	i
CC(=O)[C@]1(O)Cc2c(O)c3c(c(O)c2[C@@H](O[C@H]2C[C@H](N)[C@H](O)[C@H](C)O2)C1)C(=O)c1ccccc1C3=O	-12	i	21*	i	-49	/
CC(=O)Nc1ccc(Nc2cc(C)nc3c(-c4ccccc4)cnn23)cc1	/	/	/	/	/	i
O=C(CCC1CCCCC1)NCCS(=O)(=O)N1CCN(c2ccccc2)CC1	0.66	i	i	i	-17	i
c1csc(-c2nc3c4ccccc4c4ccccc4c3[nH]2)c1	-0.01	i	i	i	-6	-10*
Cc1ccc(NC(=S)N/N=C/c2c(C)[nH]c3ccccc23)cc1	-0.22	i	6*	i	-9	i
Cc1ccc(CNC(=O)C2CCCN2S(=O)(=O)c2ccc(Cl)cc2)cc1 (centres undefined)	2.2	i	i	i	-12	i
CCOC(=O)Nc1ccc(C(=O)Oc2ccccc2)c(O)c1	0.09	i	i	i	-6	i
O=C(COC(=O)/C=C/c1ccco1)NCc1ccc2c(c1)OCO2	-0.01	i	i	i	2	i
SMILES	Kir21 block	KCNQ1 pot	KCNQ1 inh	KCNK9 block	hERG protect	KCNK3 block
Cc1cc(C(=O)CSc2nnc(-c3ccccc3F)o2)c(C)n1Cc1cccs1	-0.86	i	i	i	-18	i
Cc1cc(C)c(C)c(OCCNCc2ccccc2)c1	-5.5*	i	i	i	-6	i
COc1ccc2nc(NCc3ccccc3)[nH]c2c1	-5.3*	i	i	i	-5	i
CCOC(=O)c1c(NS(C)(=O)=O)sc2c1CCC(C)C2 (centres undefined)	-0.25	8*	i	i	1	i
N#C/C(=C(/O)c1ccc2c(c1)OCO2)c1nc2cc(C(F)(F)F)ccc2s1	-2.2	i	11*	i	-8	i
Cc1nc(N2CCC(C)CC2)c2c(C)c(C(=O)Nc3ccc(C(F)(F)F)cc3)sc2n1	2	i	10*	i	0	i
COc1ccc(/C=N/NC(=O)c2cccc(NC(C)=O)c2)c(C(=O)O)c1OC	-0.81	i	i	i	-19	i
COC(=O)c1ccc(-c2sc3nc(N4CCOCC4)c4c(c3c2N)CCCC4)o1	-0.4	i	6*	-9.2*	-12	/
COc1ccccc1-n1c(CNC(=O)c2ccco2)nnc1SCC(=O)Nc1ccc(F)cc1	0.05	i	i	i	-3	i
Cc1cccc(C)c1NC(=S)NC(=O)c1ccc(Br)o1	1.7	27*	i	i	25*	i
c1ccc(-c2nnnn2-c2ccccn2)cc1	/	/	/	/	/	i
Cc1ccc(CSc2nnc(-c3ccncc3)n2CC2CCCO2)cc1 (centres undefined)	1.2	i	i	i	-10	i
Cc1cccc(CCNS(=O)(=O)c2ccc3c(c2)CCN3C(=O)CCC(=O)O)c1	-0.49	i	i	i	-8	i
Cc1oc(/N=C/c2ccc(F)cc2)c(C#N)c1C	0.57	i	i	i	7.7*	i
S=c1[nH]ncn1/N=C/c1ccccn1	2.3	i	i	i	-4	i
c1ccc(OCCOc2ncnc3ccccc23)cc1	-1.5	i	i	i	-11	i
O=C(NC(=S)Nc1ccccc1Br)c1ccco1	0.57	9*	i	i	3	i
N#CC(C#N)=C(Nc1ccc(F)cc1)SCc1cccc(Br)c1	-3.2	i	7*	i	-21	i
O=C(Nc1ccccc1)c1ccc(-c2ccc(Br)cc2)o1	0.03	i	i	i	-5	i
CCCc1c(C)nc2c(OC)cccc2c1SCC(=O)O	-3	i	i	i	4.7*	i
COc1ccc(CN2CCN(c3ncnc4scc(-c5ccc(F)cc5)c34)CC2)cc1	-0.53	i	i	i	-12	i
Cc1nnc(SCC(=O)NC(C)(C)C)n1NCc1c(F)cccc1Cl	-0.87	i	i	i	-7	i
CC(C)N(CCCNC(=O)C1CCC(CNS(=O)(=O)c2ccccc2)CC1)Cc1ccccc1 (centres undefined)	1.4	i	i	i	-6	i
CCC(NC(=O)Nc1nnc(C(F)(F)F)s1)(C(F)(F)F)C(F)(F)F	-4.5*	i	i	i	-50	i
